Data set [1] deals with Mus musculus. Kind of data set: Protection against MPTP-induced DAergic neurotoxicity in C57B/6 mouse model of Parkinson's disease assessed as […] at 20 mg/kg, po observed after 7 days by microscopic analysis. Type of data set: functional, organism-based. A digest of the protocol: (§1)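 MPTP mouse model with 20 mg/kg oral dosing; striatal and substantia nigra sections collected 7 days later and stained for tyrosine hydroxylase; striatal TH density and nigral TH-positive neuron counts; mean ± SEM; one-way ANOVA with Tukey's test.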

The nature of data set [2]: Cytotoxicity against mouse BV2 cells assessed as cell viability at 10 uM incubated for 6 hrs by CCK-8 assay relative to control. Type of data set: cell-based, BV-2. Particulars: read-out: Activity. An outline of the steps:
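BV-2 cells exposed to compound for 6 h, then viability measured; percent survival reported.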

The target of data set [3] is T1, Nuclear factor erythroid 2-related factor 2 (Mus musculus) (UniProt Q60795).
T1 sequence (whole entry): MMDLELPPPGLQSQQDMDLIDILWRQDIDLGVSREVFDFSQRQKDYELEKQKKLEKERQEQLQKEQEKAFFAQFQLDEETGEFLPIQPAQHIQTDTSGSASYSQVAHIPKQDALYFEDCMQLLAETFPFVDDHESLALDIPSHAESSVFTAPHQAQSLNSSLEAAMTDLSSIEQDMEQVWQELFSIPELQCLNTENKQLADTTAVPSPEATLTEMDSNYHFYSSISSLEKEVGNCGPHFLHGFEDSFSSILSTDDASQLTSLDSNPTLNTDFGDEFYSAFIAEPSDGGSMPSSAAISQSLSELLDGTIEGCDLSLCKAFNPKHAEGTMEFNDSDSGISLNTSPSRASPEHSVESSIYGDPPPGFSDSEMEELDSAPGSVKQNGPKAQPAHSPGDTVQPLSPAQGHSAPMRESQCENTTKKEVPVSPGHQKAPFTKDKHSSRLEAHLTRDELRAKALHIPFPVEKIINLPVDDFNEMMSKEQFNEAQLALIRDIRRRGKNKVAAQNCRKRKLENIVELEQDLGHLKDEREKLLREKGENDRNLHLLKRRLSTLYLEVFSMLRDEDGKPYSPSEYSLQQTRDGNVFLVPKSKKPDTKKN
As to the kind of experiment: Activation of Nrf2 in mouse BV-2 cells assessed as increase in total Nrf2 level at 10 uM by Western blot analysis relative to control. Type of data set: cell-based. A digest of the protocol:
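BV-2 microglia treated 0.3–10 μM; Nrf2 measured by Western blot in nuclear extracts and whole-cell lysates; at least duplicate cultures, averaged, expressed as fold of untreated control ± SEM; paired t test.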

The subject of another data set is BV-2. Kind of data set: Antiinflammatory activity in mouse BV2 cells assessed as reduction in LPS-induced iNOS level at 1 to 10 uM incubated for 6 hrs followed by LPS stimulation for 12 hrs by Western blot analysis. The class given is functional, cell-based. An outline of the steps: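 BV-2 cells pretreated with compound 6 h, then stimulated with 1 μg/mL LPS for 12 h; protein and mRNA levels quantified relative to LPS-stimulated control; mean ± SD (n = 3); paired t test.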

Data set [4] concerns Mus musculus. Kind of data set: Protection against MPTP-induced DAergic neurotoxicity in C57B/6 mouse model of Parkinson's disease assessed as restoration of TH-positive neurons cell density in SN at 20 mg/kg, po observed after 7 days by microscopic analysis. Type of data set: functional, organism-based. An outline of the steps:
as §1

Data set [5] addresses T2, Nuclear factor erythroid 2-related factor 2 (Homo sapiens, UniProt Q16236).
T2 sequence (Q16236 whole entry): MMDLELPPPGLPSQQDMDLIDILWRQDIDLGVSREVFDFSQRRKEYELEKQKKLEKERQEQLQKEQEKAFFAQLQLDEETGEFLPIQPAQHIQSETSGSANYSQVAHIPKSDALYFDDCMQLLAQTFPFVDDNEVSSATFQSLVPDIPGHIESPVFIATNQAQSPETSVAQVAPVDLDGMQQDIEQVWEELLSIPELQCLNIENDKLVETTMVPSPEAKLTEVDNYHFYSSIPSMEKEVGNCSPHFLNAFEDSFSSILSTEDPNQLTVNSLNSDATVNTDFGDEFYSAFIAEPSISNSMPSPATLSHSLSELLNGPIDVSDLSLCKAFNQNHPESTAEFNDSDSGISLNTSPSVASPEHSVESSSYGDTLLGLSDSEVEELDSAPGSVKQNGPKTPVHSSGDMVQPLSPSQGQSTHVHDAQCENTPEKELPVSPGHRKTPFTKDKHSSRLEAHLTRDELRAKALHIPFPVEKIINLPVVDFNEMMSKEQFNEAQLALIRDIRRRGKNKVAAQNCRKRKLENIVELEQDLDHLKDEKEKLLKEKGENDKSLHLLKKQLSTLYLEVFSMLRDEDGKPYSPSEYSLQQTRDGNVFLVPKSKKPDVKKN
As to the kind of experiment: Activation of ED-tagged Nrf2 in human U2OS cells co-expressing Keap1 assessed as induction of NRF2 translocation to nucleus after 6 hrs by beta-galactosidase based chemiluminescent assay. The class given is cell-based.

Data set [6] has as its system Mus musculus. Kind of data set: Anti-parkinson's activity in MPTP-induced C57Bl/6 mouse model of Parkinson's disease assessed as abnormal movement at 20 mg/kg, po administered for 3 consecutive days prior and subsequent to MPTP administration (four injections of MPTP, 2 h intervals, 20 mg/kg, i.p. injection by coat hanger test. The class given is functional, organism-based. An outline of the steps: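 Mice dosed 20 mg/kg p.o. (or vehicle) for 3 consecutive days before and after MPTP (four i.p. injections, 20 mg/kg, 2 h apart); vertical grid test (turning, descent, total time) and coat-hanger scoring; n = 10–12 per group; mean ± SEM; one-way ANOVA with Tukey's test.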

Data set [7] concerns Mus musculus. As to the kind of experiment: Protection against MPTP-induced DAergic neurotoxicity in C57BL/6 mouse model of Parkinson's disease assessed as reduction in SNpc microglial activation by measuring Iba1 fluorescent intensity at 20 mg/kg/day, administered for 7 consecutive days by TH/Iba1 double immunostaining-based assay. The class given is functional, organism-based. Particulars: in the assay text read “administered for 3 consecutive days” for “administered for 7 consecutive days”. A digest of the protocol: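 Double immunofluorescence for TH and Iba-1 on coronal substantia nigra sections 10 days after i.p. MPTP; relative Iba-1 intensity compared, n = 9 per group; mean ± SEM; one-way ANOVA with Tukey's test.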

pEC50: −log10 of the molar value. Calls of active or inactive are those of the source. The rule behind the calls is not given here.

Take `COc1ccccc1OS(=O)(=O)/C=C/c1ccccc1Cl`: the result in the data set with Mus musculus [1], with BV-2, in the data set with Mus musculus [4], with Mus musculus [6] and with Mus musculus [7] was Active. For the same compound, the viability at 6 h, 10 µM in data set [2] came out at 95.9%. Besides, the fold change (FC) in data set [3] was 6.7. The pEC50 in data set [5] was 7.12.

For the origin of these results see ChEMBL document CHEMBL4304782, “Antioxidant, Anti-inflammatory, and Neuroprotective Effects of Novel Vinyl Sulfonate Compounds as Nrf2 Activator” (ACS Med Chem Lett, 2019).
